Assay outcomes deposited in PubChem BioAssay by Sanford-Burnham Center for Chemical Genomics.
Apaf-1 act = activates human Apaf-1 apoptosome | O14727 | Apaf-1 apoptosome caspase-3 activation, DEVD-Rh110 fluorescence; hits give low values | activity change, negative = activation, % at 20 µM | actives 0.31% (n = 330,000);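 active = activity change at or below -40% at 20 µM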
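System: Reconstituted apoptosome of Apaf-1, cytochrome c, caspase-9, procaspase-3 | Reagent: dATP, cytochrome c, and (Z-DEVD)2-Rh110 caspase-3 substrate | Times: 30 min compound preincubation and 50 min reaction, both room temperature | Detection: Caspase-3-released Rh110 fluorescence, 540 nm emission, 480 nm excitation | Measure: Caspase-3 activity via Apaf-1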
Rh110 act interf = Rh110 signal interference in Apaf-1 activator counter-screen | shares compounds with Apaf-1 act | Rh110 fluorescence interference, quenched caspase reaction, Ex480/Em540 | fluorescence interference (activity change), % at 20 µM, hits read low | 980 tested, under 10 active | AID 504616;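 active = mean activity change at or below -40% when tested at 20 µM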
Apaf-1 act conf2 = Apaf-1 (human) activation, single-dose confirmed; shares compounds with Apaf-1 act; reconstituted apoptosome caspase-3 activity, DEVD-Rh110 fluorescence; hits give low values; activity change, negative = activation, % at 20 µM; actives 5% (n = 980); AID 504617;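 active = mean activity change at or below -40%, meaning activation of 40% or more, at 20 µM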
* = called active by the depositor; . = not tested or not shown. Only a sample is shown.

SMILES	Apaf-1 act	Rh110 act interf	Apaf-1 act conf2
Cc1ccccc1Cn1cc(/C=N/n2cnnc2)c2ccccc21	-56.8*	1.3	10.6
Cc1noc(C)c1NC(=O)N(C)C[C@H]1Oc2ccc(NC(=O)CCN3CCOCC3)cc2C(=O)N([C@H](C)CO)C[C@@H]1C	-45.7*	5.5	12.4
CC(/C=C/c1ccc2c(c1)OCO2)=N/NC(=O)c1ccncc1	-41.6*	-3.9	4.3
Cc1ccc(CN(C)C(=O)CSc2nnc3n2CCCCC3)c(C)c1	-42.3*	-8.4	6.0
C#CCOCCOCCOCCNc1nc(N2CCN(C(=O)[C@H](CCCCN)n3cc(CCCC)nn3)CC2)nc(N2CCN(C(=O)[C@H](CCCCN)n3cc(CCCC)nn3)CC2)n1	49.6	.	.
CN(C)CCCNC(=O)C[C@H]1C[C@H](C(=O)N2CCCCC2)[C@@]2(C)c3[nH]c4cc(-c5ccco5)ccc4c3CCN2C1=O	41.9	.	.
Cn1ccc2cc3c(cc21)CCN3C(=O)Nc1cccnc1	66.0	.	.
C=CC(=O)Nc1ccc(N(C)c2ccnc(Nc3ccc(N4CCN(C)CC4)cc3)n2)cc1	61.6	.	.
Nc1c(C(=O)NCc2ccc3c(c2)OCO3)c2nc3ccccc3nc2n1CCCN1CCOCC1	90.3	.	.
Cc1ccc(C=Nc2ccc(N(C)C)cc2)o1	51.1	.	.
Cn1nc(-c2ccccn2)nc2c(=O)n(C)c(=O)nc1-2	98.1	.	.
Cc1nn(Cc2ccc(F)cc2)c(Cl)c1/C=N/NC(=O)c1cccnc1	-49.2*	-1.6	9.7
COc1ccc(NS(=O)(=O)c2ccc(C)c(NC(=O)CN3C(=O)NC4(CCCC4)C3=O)c2)cc1	82.2	.	.
COc1ccc(CC(=O)N(C)CC(=O)Nc2c(C)cccc2C)cc1S(=O)(=O)N1CCOCC1	59.7	.	.
COC(=O)c1c(N)n(-c2ccc(NC(C)=O)cc2)c2nc3ccccc3nc12	48.8	.	.
CCn1cc(C(=O)OCC(=O)OC2CC(C)CCC2C(C)C)c(=O)c2ccc(C)nc21 (stereo unspecified)	47.6	.	.
O=c1ccc2cc3c([nH]c4ccc(Br)cc43)oc-2c1O	85.3	.	.
C#CCOCCOCCOCCNc1nc(N2CCN(C(=O)CCCCCCCCCCNC(=O)[C@H]([C@@H](C)CC)n3cc(CCCCCN)nn3)CC2)nc(N2CCN(C(=O)CCCCCCCCCCNC(=O)[C@H](CCCCN)n3cc(CCCC(=O)O)nn3)CC2)n1	55.7	.	.
Cc1cccc(CCNS(=O)(=O)c2cnc[nH]2)c1	-46.0*	-3.6	7.7
Cc1ccc(N(CC2=NCCN2)c2cccc(O)c2)cc1	-2.2	.	.
Cc1ccc(-n2nnnc2SCC(=O)N2CCNC2=O)cc1C	-448.3*	8.7	8.8
NC1=NC[C@H](Cc2ccc(O)cc2)N1CCCCC1CCCCC1	52.7	.	.
CC(C(=O)O)N1C(=O)/C(=C/C=C/c2ccco2)SC1=S (stereo unspecified)	47.0	.	.
CCc1ccc(OCC(O)CN2CCC(CN3C(=O)c4cccc5cccc(c45)C3=O)CC2)cc1 (stereo unspecified)	42.0	.	.
CCO/C=C1/C(=O)N(Cc2ccccc2)C(=O)c2ccccc21	61.7	.	.
SMILES	Apaf-1 act	Rh110 act interf	Apaf-1 act conf2
COC(=O)CCC(=O)OC1(C)C(=O)C=C2C=C(C3CC3)N(C3CC3)C=C2C1=O (stereo unspecified)	53.6	.	.
COC(=O)c1sccc1NC(=O)c1c(C)noc1C	-653.9*	10.0	5.1
O=C(N/N=C\C=C\c1ccc([N+](=O)[O-])o1)c1cccs1	49.0	.	.
CCS(=O)(=O)c1nc(S(=O)(=O)c2ccc(Cl)cc2)c(N2CCc3ccccc3C2)s1	-406.2*	-1.6	11.0
NC(N)=N/N=C/c1ccc(OCc2ccccc2)c(OCc2ccccc2)c1	60.7	.	.
COc1cc(Br)c(C(=O)c2nccc3cc(OC)c(OC)cc23)cc1OC	88.8	.	.
CCOC(=O)c1c(C)c2c(=O)[nH]cnc2n1-c1ccccc1	57.5	.	.
COc1ccc2c(c1)CC/C(=C\Nc1ccc3c(c1)OCO3)C2=O	78.1	.	.
CCCCCCOC(=O)C[N+](C)(C)CCOC1CC2CCC1(C)C2(C)C (stereo unspecified)	52.4	.	.
OC(CNC1CCCc2ccccc21)COc1ccc2ccccc2c1 (stereo unspecified)	47.2	.	.
CC(C(=O)NC(=O)NC1CCCCC1)N(C)CC(=O)Nc1ccc(F)c(F)c1F (stereo unspecified)	46.2	.	.
COC(=O)C1=C(C)N(Cc2ccccc2)C(=NCc2ccc3c(c2)OCO3)N[C@H]1c1ccccc1	44.5	.	.
COC(=O)c1ccc(COC(=O)CCS(=O)(=O)c2ccc(C)cc2)cc1	-52.7*	6.5	13.9
CN1/C(=N\O)c2cccc3cccc1c23	86.2	.	.
O=C(c1ccc2nc(-c3ccco3)c(-c3ccco3)nc2c1)N1CCN(c2ncccn2)CC1	57.5	.	.
N#Cc1sc2nc(-c3ccccc3)cc(-c3ccco3)c2c1N	89.6	.	.
C=CCn1c(COc2cccc(C)c2)nnc1SC(C)C(=O)NC1CC1 (stereo unspecified)	41.2	.	.
CCOC(=O)c1nn(-c2ccccc2)c(=O)c2c(N)scc12	55.5	.	.
Cc1ccc(-c2noc(CCC(=O)N3CCN(c4cccc(C(F)(F)F)c4)CC3)n2)cc1	42.1	.	.
Cc1cnc(C(=O)Nc2ccc(C)c(S(=O)(=O)N(C)C)c2)cn1	-46.7*	7.7	9.4
O=C(Nc1ccc2c(c1)OCO2)C1CCCCN1S(=O)(=O)c1ccccc1 (stereo unspecified)	-95.0*	16.1	17.5
C[C@H](CO)N1C[C@H](C)[C@@H](CN(C)Cc2ccc(-c3ccccc3)cc2)Oc2c(NC(=O)Cc3ccccc3)cccc2C1=O	43.4	.	.
N#Cc1c(N)sc(=S)c2c1CCN(Cc1ccccc1)C2	95.5	.	.
CCN(CC)C(=O)CSc1nc2ccccc2c(=O)n1CC	-176.1*	4.8	5.2
COC(=O)CCC(=O)OC1(C)C(=O)C=C2C=C(C3CC3)N(CCCCO)C=C2C1=O (stereo unspecified)	63.7	.	.
SMILES	Apaf-1 act	Rh110 act interf	Apaf-1 act conf2
CCOC(=O)C1CCN(C(=O)c2ccccc2NS(=O)(=O)c2ccccc2)CC1	-496.4*	16.2	18.6
CCC(Cc1ccccc1)NC(=O)CCn1cccc1 (stereo unspecified)	-219.5*	1.7	2.5
COC(=O)c1c(C(=O)OC)c2cccc3cc(-c4ccccc4)c4ccc1c4n32	65.3	.	.
CCOC(=O)c1c(NC(=O)N/N=C/c2ccc(O)c(OC)c2)sc(C(C)=O)c1C	-63.1*	.	.
O=C(NC(Cc1ccccc1)C(=O)NCc1ccccn1)c1ccco1 (stereo unspecified)	-187.4*	0.1	6.1
COc1cc2c3nnc(-c4ccc(F)cc4)c-3cn(Cc3cccc(C)c3)c2cc1OC	52.9	.	.
CC(=O)[C@@H]1[C@@H]2C(=O)N(C3CCCCC3)C(=O)[C@@H]2C2c3ccccc3C=CN21 (stereo partly specified)	84.1	.	.
CCCCCc1cc(=O)oc2c(C(CCN3CCCCC3)c3ccc4c(c3)OCO4)c(OC)cc(OC)c12 (stereo unspecified)	65.9	.	.
O=c1cc(N/N=C/c2ccccc2)[nH]c(=O)[nH]1	68.2	.	.
Cc1[nH][nH]c(=O)c1C(c1c(C)[nH][nH]c1=O)c1cn(Cc2cccc3ccccc23)c2ccccc12	94.8	.	.
COCCn1c(N)c(C#N)c2nc3ccccc3nc21	51.7	.	.
O=C(NC1CCCC1)c1ccc2nc(-c3ccco3)c(-c3ccco3)nc2c1	44.5	.	.
